LEDGF integ inh: blocks HIV-1 LEDGF/p75-dependent DNA integration; TR-FRET IN-LEDGF/p75 DNA integration, Eu/Cy5; inhibition, % at 3.7 µM; actives 0.64% (n = 370,000);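 active = inhibition above the screen-wide mean plus 3 SD, cut at about 13% in these data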;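 also: signal is the Cy5 over europium emission ratio at 671 and 618 nm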
UHRF1 binding: UHRF1 methyl-DNA binding inhibition | UHRF1 binding to methylated oligo, TR-FRET | inhibition, % at 4.4 µM | actives 0.75% (n = 370,000) | AID 687016; in the data active = inhibition above about 21%;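 also: UHRF1 SRA domain binding a hemimethylated CpG hairpin DNA probe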
MBD2 inh: MBD2-methylated oligo binding inhibition. actives 0.31% (n = 370,000). Q9UBB5. inhibition, % at 4.4 µM. TR-FRET, MBD2 binding to methylated oligonucleotide; in the data active = inhibition above about 13%
CSN inh: CSN deneddylation inhibition. Q92905. inhibition, % at 12.5 µM. actives 0.38% (n = 360,000). Purified CSN, SCF-Nedd8-OG deneddylation, fluorescence polarization;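 active = pattern-corrected inhibition above about 35%, with an unprinted fluorescence ratio check between 0.5 and 1.5, limit read from the data, passing the limit was not always enough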
Target sequence (Q92905 whole entry, looked up, one chain of several): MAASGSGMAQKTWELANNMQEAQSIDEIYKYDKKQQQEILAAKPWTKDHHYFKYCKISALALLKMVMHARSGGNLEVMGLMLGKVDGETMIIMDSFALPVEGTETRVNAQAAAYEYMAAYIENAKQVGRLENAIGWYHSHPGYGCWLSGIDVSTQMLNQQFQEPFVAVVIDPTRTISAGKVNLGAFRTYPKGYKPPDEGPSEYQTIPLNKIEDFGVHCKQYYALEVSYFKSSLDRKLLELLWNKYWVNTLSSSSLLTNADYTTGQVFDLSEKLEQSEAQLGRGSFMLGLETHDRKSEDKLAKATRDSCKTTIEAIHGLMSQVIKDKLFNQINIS
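Assay system: purified human Csn5 enzyme expressed in HEK293T cells; Input: 0.24 nM Csn5 enzyme, final concentration; Reagent: 10 nM SCFSkp2-Nedd8OG; Compound dosing: 12.5 µM single point; Times: reaction 90 min, room temperature; Technique: fluorescence polarization readout.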
ATG4B inh: inhibitors of human ATG4B cysteine protease | Q9Y4P1 | ATG4B cleavage of LC3-PLA2, NBD-HPC fluorescence, 1 h | inhibition, % at 8.33 µM | actives 0.51% (n = 340,000) | AID 504462; in the data active = inhibition above about 40%
rCAG binder: molecules binding r(CAG) RNA repeats | inhibition, % at 3 µM | r(CAG) RNA repeat, TO-PRO-1 dye displacement fluorescence | actives 1.3% (n = 370,000) | AID 651821;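 active = inhibition above the plate cutoff, the mean of all test compounds on that plate plus 3 SD, cut at about 35% in these data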;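 also: higher means more dye released from RNA so lower well fluorescence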
IN multimer up: HIV-1 integrase multimerization activation, counter-screen | actives 17% (n = 2,000) | shares compounds with LEDGF integ inh | activation, % at 7.7 µM | TR-FRET HIV-1 integrase multimerization, biochemical; in the data active = activation above about 8.9%
TR-FRET interf: TR-FRET optical interference, LEDGF/p75 integration counter-screen; shares compounds with LEDGF integ inh; TR-FRET optical interference counterscreen, HIV-1 IN multimerization; inhibition, % at 7.7 µM; 2,000 tested, under 10 active;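 active = inhibition above the mean over all tested compounds plus 3 SD, which no compound reached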
IN-LEDGF confirm: confirmation of HIV-1 LEDGF/p75-dependent integration inhibitors; shares compounds with LEDGF integ inh; TR-FRET LEDGF/p75-dependent HIV-1 integration, biochemical; inhibition, % at 3.7 µM; actives 36% (n = 2,000); AID 1053136; in the data active = inhibition above about 14%
A number is an active result; . = inactive; / = not tested or not shown. Only some compounds are listed: those with a hit (about 3.1% of all), similar ones and a draw of the others.

SMILES	LEDGF integ inh	UHRF1 binding	MBD2 inh	CSN inh	ATG4B inh	rCAG binder	IN multimer up	TR-FRET interf	IN-LEDGF confirm
CCN(CC)CCN=Cc1c(O)n(Cc2ccco2)c(=O)[nH]c1=O	.	.	.	.	.	.	/	/	/
Cc1ccccc1-n1c(O)c(C=Nc2ccc(N(C)C)cc2)c(=O)[nH]c1=O	19	.	.	.	.	.	.	.	.
CCC(C)NC(=O)c1c(N)n(CC2CCCO2)c2nc3ccccc3nc12 (stereo not drawn)	19	.	.	.	.	.	.	.	.
Cc1cc(/C=C2/C(=O)NC(=O)N(Cc3ccco3)C2=O)c(C)n1-c1ccccc1O	26	.	.	.	.	.	.	.	.
CCCCC(=O)N/N=C/c1c(O)n(Cc2ccco2)c(=O)[nH]c1=O	27	.	.	.	.	.	.	.	.
Cc1ccc(N2C(=O)NC(=O)/C(=C\c3cccn3C(C)(C)C)C2=O)cc1	.	.	.	.	.	.	/	/	/
COc1ccc(OC(=O)N(C)C[C@H]2OCc3cnnn3CCCC(=O)N([C@H](C)CO)C[C@@H]2C)cc1	.	.	.	.	/	.	/	/	/
Cc1ccc(N2C(=O)NC(=O)/C(=C/C=C/c3ccco3)C2=O)cc1	35	.	.	.	.	.	.	.	24
O=S(=O)(c1cccc(C(F)(F)F)c1)N1Cc2ccccc2-n2nncc2C1	.	.	.	.	/	.	/	/	/
C=CCN1C[C@H](C)N(C(c2ccc(C(=O)N(CC)CC)cc2)c2cccc(OC)c2)CC1C (stereo partly drawn)	.	.	.	/	/	.	/	/	/
COCCCn1c(N)c(C(=O)NCc2ccco2)c2nc3ccccc3nc21	33	.	.	/	.	.	.	.	52
O=c1[nH]c2cc(Cl)ccc2n1C1CCN(Cc2ccc(-c3nc4ccccc4nc3-c3ccccc3)cc2)CC1	.	.	.	/	/	.	/	/	/
S=P(c1ccccc1)(c1ccccc1)c1c[n+](Cc2ccccc2)c2ccccn12	.	.	.	/	/	/	/	/	/
CCC(C)NC(=O)c1c(N)n(CCCOC)c2nc3ccccc3nc12 (stereo not drawn)	39	.	.	.	.	.	.	.	14
C[C@@H]1CNCCN1c1ccc(N2CC[C@@H](O)C2)c(C#N)c1	.	.	.	/	/	.	/	/	/
O=C1NC(=O)C(=Cc2cc3c(cc2[N+](=O)[O-])OCO3)C(=O)N1	21	.	.	.	.	.	.	.	.
COCCCn1c(N)c(C(=O)Nc2ccccc2)c2nc3ccccc3nc21	.	.	.	.	.	.	/	/	/
C=CCN1C(=O)NC(=O)/C(=C/c2ccoc2)C1=O	14	28	.	.	.	.	.	.	42
CC(C)CCNC(=O)c1c(N)n(CC2CCCO2)c2nc3ccccc3nc12 (stereo not drawn)	.	.	.	.	.	.	/	/	/
O=c1[nH]c(=O)n(Cc2ccco2)c(O)c1C=NCc1ccco1	15	.	.	.	.	.	.	.	.
O=C(CCc1ccccc1)N1Cc2cc(N3CCCCC3)ccc2-n2nncc2C1	.	.	.	.	/	.	/	/	/
C=CCn1c(O)c(C=Nc2ccc(F)cc2)c(=O)[nH]c1=O	.	.	.	.	.	.	/	/	/
Cc1cccc(N=Cc2c(O)n(-c3ccccc3C)c(=O)[nH]c2=O)c1	.	.	.	.	.	.	/	/	/
C=CCn1c(O)c(C=Nc2ccc(N(CC)CC)cc2)c(=O)[nH]c1=O	30	.	.	.	.	.	.	.	.
CC(C)(C)OC(=O)c1c(N)n(Cc2ccco2)c2nc3ccccc3nc12	35	.	.	.	.	.	.	.	.
COCCNC(=O)c1c(N)n(Cc2ccco2)c2nc3ccccc3nc12	.	.	.	.	.	.	/	/	/
Cn1cc(P(=S)(c2ccccc2)c2ccccc2)c2ccccc21	.	.	.	/	/	/	/	/	/
